“Also recorded” adds a separate entry of the source.
Legend:
[1] = system: 33 representative human bZIPs; test: Coiled-coil array, panel of human bZIPs; format: binding
JUN = test: Coiled-coil array vs JUN; format: binding, human; conditions: BZLF1 probe 1280 nM
CEBPA = test: Coiled-coil array vs CEBPA; format: binding, human; conditions: BZLF1; leucine-zipper regions; probe 1280 nM
Procedure, shortened: (§1)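 Leucine-zipper regions of human bZIPs and viral proteins were expressed in E. coli RP3098, purified denaturing via Ni-NTA then reverse-phase HPLC, and printed on aldehyde glass slides. The fluorescently labelled BZLF1 zipper was probed at 1280 nM in phosphate buffer with GdnHCl. Each measurement averaged 8 background-corrected spots and was reported as Sarray or arrayscore, −log(F/Fmax), with F as intensity minus the probe's median signal.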

FOS = test: Coiled-coil array vs FOS; format: binding, human; conditions: BZLF1 probe 1280 nM
Procedure, shortened: as §1

BZLF1 = test: Coiled-coil array, BZLF1 self-association; format: binding, Epstein-Barr virus; conditions: BZLF1 leucine zipper; probe 1280 nM
CEBPA (C/EBPα) = conditions: cited from earlier work
MAFB on MARE DNA = test: Gel-shift with MAFB on MARE DNA; format: binding, human; conditions: MAFB 4 nM, HBZLZ 4, 40, 400, or 4000 nM
MAFG on MARE DNA = test: Gel-shift with MAFG on MARE DNA; format: binding, human; conditions: MAFG 4 nM, HBZLZ 4, 40, 400, or 4000 nM
Q9DGW5 = conditions: other: circular dichroism

Question: With “BZLF1CT: BZLF1 construct with the C-terminal extension (LLQHYREVAAAKSSENDRLRLLLKQMCPSLDVDSIIPRTPDVLHEDLLNF; fluorescently labeled when used as solution probe on the arrays (dye and site not stated))” as the molecule, how does the “interaction with human bZIPs on array” value ([1]; construct with the C-terminal extension) read?
Answer: did not interact strongly with any human proteins

Question: Which interaction on array (JUN) does the source give for “BZLF1: bZIP protein encoded by Epstein-Barr virus (LLQHYREVAAAKSSENDRLRLLLKQM; fluorescently labeled when used as solution probe on the arrays (dye and site not stated); left off: His tag (from the vector pDEST17, modified versions, and the Ni-NTA purification), end not stated,)” here?
Answer: not observed to interact on the arrays

Question: And the “interaction with human bZIPs on array” value ([1]; BZLF1 leucine zipper, probe concentration 1280 nM, average of 8 spots)?
Answer: not to interact with any human bZIP peptides; also recorded: display almost exclusive homo-association

Question: What about the interaction on array (CEBPA) of the same molecule?
Answer: this pairing was not observed in our array experiments

Question: And the interaction on array (FOS)?
Answer: not observed to interact on the arrays

Question: And the self-association on array (BZLF1)?
Answer: observed to self-associate strongly

Question: What about the “interaction with CEBPA” value (CEBPA (C/EBPα)) of the same molecule?
Answer: interact with many viral and cellular proteins including the human bZIP CEBPA (C/EBPα)

Question: With “HBZLZ: leucine-zipper-only version of HBZ (DGYTRQLEGEVESLEAERRKLLQEKEDLMGEVNYWQGRLEAMWLQ; fluorescently labeled when used as solution probe on the arrays (dye and site not stated); left off: His tag (from the vector pDEST17, modified versions, and the Ni-NTA purification), end not stated,)” as the molecule, how does the “amount of MAFB bound to DNA” value (MAFB on MARE DNA) read?
Answer: The amount of MAF protein bound to DNA was decreased, though a higher concentration of HBZLZ was required. No additional complex was detected

Question: And the “amount of MAFG bound to DNA” value (MAFG on MARE DNA)?
Answer: The amount of MAF protein bound to DNA was decreased, though a higher concentration of HBZLZ was required. No additional complex was detected

B1: MEQ bZIP domain (protein)
chain: KQKLERRRKRNRDAARRRRRKQTDYVDKLHEACEELQRANEHLRKEIRDLRTECTSLRVQLACH
Question: With B1 as the molecule, how does the “Tm (homo-association)” value (Q9DGW5) read?
Answer: for MEQ was 35.2 °C

Reference: PMC2841013 (Biochemistry, 2010)
